Measured values published in ChEMBL document CHEMBL4354866, “TREK Channel Family Activator with a Well-Defined Structure-Activation Relationship for Pain and Neurogenic Inflammation” (J Med Chem, 2020).
The source made the active and inactive calls. No cut-off for these calls is given here.

Molecular target: Potassium channel subfamily K member 3 (Homo sapiens) (UniProt O14649)
Experiment: Activation of recombinant human TASK1 expressed in HEK293T cells assessed as increase in K+ current amplitude at 10 uM by whole cell voltage clamp electrophysiological analysis
Assay type: cell-based
Outline: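 HEK-293T cells transiently transfected with the human K2P channel. Whole-cell clamp at -60 mV, 500-ms ramp -120 to +60 mV. Pipette 140 KCl (pH 7.4), external 145 NaCl/4 KCl (pH 7.3). Compound 10 μM, diluted from 10 mM DMSO stock into external solution.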

Sequence of Potassium channel subfamily K member 3 (Homo sapiens) (O14649 whole entry, looked up): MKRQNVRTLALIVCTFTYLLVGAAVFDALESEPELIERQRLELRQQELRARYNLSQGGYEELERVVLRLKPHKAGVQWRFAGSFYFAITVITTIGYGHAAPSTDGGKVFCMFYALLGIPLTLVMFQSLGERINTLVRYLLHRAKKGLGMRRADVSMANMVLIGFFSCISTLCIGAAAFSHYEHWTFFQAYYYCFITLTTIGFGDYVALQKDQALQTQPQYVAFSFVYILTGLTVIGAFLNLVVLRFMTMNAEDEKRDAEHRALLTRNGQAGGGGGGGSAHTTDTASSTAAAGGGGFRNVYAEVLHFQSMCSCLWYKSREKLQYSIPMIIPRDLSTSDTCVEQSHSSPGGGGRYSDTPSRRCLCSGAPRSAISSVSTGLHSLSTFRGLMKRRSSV

Activity: Active
Compound: Cc1ccc2nc(-c3ccc(NC(=O)[C@@H]4CC[C@H](C(=O)O)C4)cc3)sc2c1
